Results from ChEMBL document CHEMBL4715748, “Synthesis and biological investigation of new equatorial (β) stereoisomers of 3-aminotropane arylamides with atypical antipsychotic profile” (Bioorg Med Chem, 2016).

Experiments:
D(2) dopamine receptor = D(2) dopamine receptor (Rattus norvegicus, UniProt P61169); assay: Displacement of [3H] Spiperone from rat striatum dopamine D2 receptor measured after 30 mins by liquid scintillation counter method
Method in brief: (§1)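 Competition binding in rat brain tissue membranes against D2, 5-HT1A and 5-HT2A sites; Ki reported as mean ± S.E.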

[1] = target: T1, 5-hydroxytryptamine receptor 1A (Rattus norvegicus, UniProt P19327); assay: Displacement of [3H]-8-OH-DPAT from rat cerebral cortex 5HT1A receptor measured after 15 mins by liquid scintillation counter method
T1 sequence (P19327 whole entry): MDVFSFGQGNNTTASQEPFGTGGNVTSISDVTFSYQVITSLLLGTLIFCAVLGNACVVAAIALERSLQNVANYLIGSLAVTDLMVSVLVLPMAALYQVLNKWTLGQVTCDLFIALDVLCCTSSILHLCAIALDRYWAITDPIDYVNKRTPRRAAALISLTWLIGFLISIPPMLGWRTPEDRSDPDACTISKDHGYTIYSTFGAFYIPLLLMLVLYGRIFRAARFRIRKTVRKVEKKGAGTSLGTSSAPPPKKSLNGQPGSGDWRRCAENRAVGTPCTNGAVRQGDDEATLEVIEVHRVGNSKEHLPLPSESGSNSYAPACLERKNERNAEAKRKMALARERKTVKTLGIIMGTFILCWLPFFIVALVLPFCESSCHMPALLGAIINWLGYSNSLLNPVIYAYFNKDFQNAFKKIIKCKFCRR

[2] = target: 5-hydroxytryptamine receptor 2A (Rattus norvegicus, UniProt P14842); assay: Displacement of [3H]-ketanserin from rat cerebral cortex 5HT2A receptor measured after 20 mins by liquid scintillation counter method; method in brief: as §1
Sequence of 5-hydroxytryptamine receptor 2A (P14842 whole entry): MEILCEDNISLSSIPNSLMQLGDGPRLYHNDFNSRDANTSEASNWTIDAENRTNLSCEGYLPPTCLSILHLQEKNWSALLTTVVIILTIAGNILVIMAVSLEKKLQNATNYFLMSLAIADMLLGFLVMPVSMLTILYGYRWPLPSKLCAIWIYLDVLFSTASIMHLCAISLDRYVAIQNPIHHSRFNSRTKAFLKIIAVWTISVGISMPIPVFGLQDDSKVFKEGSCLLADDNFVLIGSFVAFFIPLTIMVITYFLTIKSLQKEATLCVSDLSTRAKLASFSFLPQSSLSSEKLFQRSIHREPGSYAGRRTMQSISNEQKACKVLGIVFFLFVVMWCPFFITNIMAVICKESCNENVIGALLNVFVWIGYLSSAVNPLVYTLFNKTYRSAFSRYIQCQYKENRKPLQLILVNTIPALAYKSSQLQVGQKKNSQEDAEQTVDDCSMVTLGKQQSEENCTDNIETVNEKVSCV

[3] = target: Dopamine D2 receptor and Serotonin 2a receptor (D2 and 5HT2a) (Rattus norvegicus) (UniProt P61169+P14842); assay: Ratio of pKi for displacement of [3H]-ketanserin from rat cerebral cortex 5HT2A receptor measured after 20 mins by liquid scintillation counter method to pKi for displacement of [3H] Spiperone from rat striatum dopamine D2 receptor measured after 30 mins by liquid scintillation counter method
Sequence of Dopamine D2 receptor and Serotonin 2a receptor (D2 and 5HT2a) (Rattus norvegicus) (P14842 whole entry, looked up): as the sequence (P14842 whole entry) above
Sequence of Dopamine D2 receptor and Serotonin 2a receptor (D2 and 5HT2a) (Rattus norvegicus) (P61169 whole entry, looked up): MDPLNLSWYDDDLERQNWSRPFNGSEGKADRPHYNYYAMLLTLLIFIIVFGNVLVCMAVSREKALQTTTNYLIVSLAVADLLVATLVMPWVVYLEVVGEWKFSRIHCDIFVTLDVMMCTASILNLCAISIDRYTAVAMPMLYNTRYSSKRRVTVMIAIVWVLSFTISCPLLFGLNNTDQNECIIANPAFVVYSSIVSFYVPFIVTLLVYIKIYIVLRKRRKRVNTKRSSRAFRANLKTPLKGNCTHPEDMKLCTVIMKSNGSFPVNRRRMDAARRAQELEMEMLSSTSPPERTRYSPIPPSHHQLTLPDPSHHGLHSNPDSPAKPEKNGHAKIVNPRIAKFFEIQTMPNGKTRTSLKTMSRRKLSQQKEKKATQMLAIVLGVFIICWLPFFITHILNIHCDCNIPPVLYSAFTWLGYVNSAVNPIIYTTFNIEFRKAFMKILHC
Method in brief: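 Ratio of pKi values, 5-HT2A over D2, computed from competition radioligand binding in rat brain tissue.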

[4] = Effect on body temperature in Swiss Albino mouse assessed as rectal body temperature at 10 mg/kg, ip measured after 30 mins by thermometer (reference value: 0.16 to 0.33 degreeC); assay type: organism-based; details: in vivo, 0.5 h
[5] = Effect on body temperature in Swiss Albino mouse assessed as rectal body temperature at 20 mg/kg, ip measured after 30 mins by thermometer (reference value: 0.16 to 0.33 degreeC); assay type: ADME, organism-based; details: in vivo, 0.5 h
[6] = Effect on body temperature in Swiss Albino mouse assessed as rectal body temperature at 10 mg/kg, ip measured after 60 mins by thermometer (reference value: 0.33 to 0.61 degreeC); assay type: ADME, organism-based; details: in vivo, 1 h
[7] = Effect on body temperature in Swiss Albino mouse assessed as rectal body temperature at 20 mg/kg, ip measured after 60 mins by thermometer (reference value: 0.33 to 0.61 degreeC); assay type: ADME, organism-based; details: in vivo, 1 h
[8] = Effect on body temperature in Swiss Albino mouse assessed as rectal body temperature at 10 mg/kg, ip measured after 90 mins by thermometer (reference value: 0.18 to 0.63 degreeC); assay type: ADME, organism-based; details: in vivo, 1.5 h
[9] = Effect on body temperature in Swiss Albino mouse assessed as rectal body temperature at 20 mg/kg, ip measured after 90 mins by thermometer (reference value: 0.18 to 0.63 degreeC); assay type: ADME, organism-based; details: in vivo, 1.5 h
[10] = Effect on body temperature in Swiss Albino mouse assessed as rectal body temperature at 10 mg/kg, ip measured after 120 mins by thermometer (reference value: 0.15 to 1.11 degreeC); assay type: organism-based; details: in vivo, 2 h
[11] = Effect on body temperature in Swiss Albino mouse assessed as rectal body temperature at 20 mg/kg, ip measured after 120 mins by thermometer (reference value: 0.15 to 1.11 degreeC); assay type: ADME, organism-based; details: in vivo, 2 h
Mus musculus [12] = assay: Effect on 8-OH-DPAT-induced hypothermia in Swiss albino mouse assessed as change in rectal body temperature at 10 mg/kg, ip pretreated with compound for 45 mins followed by 8-OH-DPAT challenge and measured after 15 min by thermometer (reference value: -1.82 to -1.66 degreeC); assay type: functional, organism-based; details: time 60.0 min
Mus musculus [13] = assay: Effect on 8-OH-DPAT-induced hypothermia in Swiss albino mouse assessed as change in rectal body temperature at 20 mg/kg, ip pretreated with compound for 45 mins followed by 8-OH-DPAT challenge and measured after 15 min by thermometer (reference value: -1.82 to -1.66 degreeC); assay type: functional, organism-based; details: time 60.0 min
Mus musculus [14] = assay: Effect on 8-OH-DPAT-induced hypothermia in Swiss albino mouse assessed as change in rectal body temperature at 10 mg/kg, ip pretreated with compound for 45 mins followed by 8-OH-DPAT challenge and measured after 30 min by thermometer (reference value: -1.36 to -1.12 degreeC); assay type: functional, organism-based; details: time 75.0 min
Mus musculus [15] = assay: Effect on 8-OH-DPAT-induced hypothermia in Swiss albino mouse assessed as change in rectal body temperature at 20 mg/kg, ip pretreated with compound for 45 mins followed by 8-OH-DPAT challenge and measured after 30 min by thermometer (reference value: -1.36 to -1.12 degreeC); assay type: functional, organism-based; details: time 75.0 min
Mus musculus [16] = assay: Effect on 8-OH-DPAT-induced hypothermia in Swiss albino mouse assessed as change in rectal body temperature at 10 mg/kg, ip pretreated with compound for 45 mins followed by 8-OH-DPAT challenge and measured after 45 min by thermometer (reference value: -1.04 to -0.78 degreeC); assay type: functional, organism-based; details: time 90.0 min
Mus musculus [17] = assay: Effect on 8-OH-DPAT-induced hypothermia in Swiss albino mouse assessed as change in rectal body temperature at 20 mg/kg, ip pretreated with compound for 45 mins followed by 8-OH-DPAT challenge and measured after 45 min by thermometer (reference value: -1.04 to -0.78 degreeC); assay type: functional, organism-based; details: time 90.0 min
Mus musculus [18] = assay: Effect on 8-OH-DPAT-induced hypothermia in Swiss albino mouse assessed as change in rectal body temperature at 10 mg/kg, ip pretreated with compound for 45 mins followed by 8-OH-DPAT challenge and measured after 60 min by thermometer (reference value: -0.66 to -0.5 degreeC); assay type: functional, organism-based; details: time 105.0 min
Mus musculus [19] = assay: Effect on 8-OH-DPAT-induced hypothermia in Swiss albino mouse assessed as change in rectal body temperature at 20 mg/kg, ip pretreated with compound for 45 mins followed by 8-OH-DPAT challenge and measured after 60 min by thermometer (reference value: -0.66 to -0.5 degreeC); assay type: functional, organism-based; details: time 105.0 min
[20] = Effect on 8-OH-DPAT-induced lower lip retraction in Wistar rat at 10 mg/kg, ip pretreated with compound for 45 mins followed by 8-OH-DPAT challenge and measured after 15 mins (reference value: 2.7 to 2.8); assay type: functional; details: time 60 min, 1 h
[21] = Effect on 8-OH-DPAT-induced lower lip retraction in Wistar rat at 20 mg/kg, ip pretreated with compound for 45 mins followed by 8-OH-DPAT challenge and measured after 15 mins (reference value: 2.7 to 2.8); assay type: functional; details: time 60 min, 1 h
Mus musculus [22] = assay: Antipsychotic activity Swiss Albino mouse assessed as inhibition of DOI-induced head twitching by measuring number of episodes at 2.5 mg/kg, ip administered 30 mins prior to DOI stimulation (reference value: 19.63 to 19.88); assay type: functional; details: 0.5 h
Method in brief: (§2)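 Male Albino Swiss mice (24–28 g) were habituated to sawdust-lined cages 20 min before the first treatment. Compounds were suspended in 1% aqueous Tween 80 and given i.p. 30 min before (±)-DOI, 2.5 mg/kg i.p. in aqueous solution. Head twitches were counted blind over 20 min, n=8 per group, mean ± SEM, one-way ANOVA with Dunnett's test.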

Mus musculus [23] = assay: Antipsychotic activity Swiss Albino mouse assessed as inhibition of DOI-induced head twitching by measuring number of episodes at 5 mg/kg, ip administered 30 mins prior to DOI stimulation (reference value: 19.63 to 19.88); assay type: functional; details: 0.5 h; method in brief: as §2
Mus musculus [24] = assay: Antipsychotic activity Swiss Albino mouse assessed as inhibition of DOI-induced head twitching by measuring number of episodes at 10 mg/kg, ip administered 30 mins prior to DOI stimulation (reference value: 19.63 to 19.88); assay type: functional; details: 0.5 h; method in brief: as §2
[25] = Half life in pooled human liver microsomes assessed as parent compound remaining at 2.5 uM measured up to 45 mins in presence of NADPH by LC-MS analysis; assay type: ADME, Microsome
Method in brief: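 Compound at 2.5 μM (added from 100 μM stock in 50/50 acetonitrile/water) with 1 mg/mL pooled human liver microsomes and 250 μM NADPH in 0.1 M potassium phosphate pH 7.4 at 37 °C after 5-min preincubation. Sampled at 5, 10, 15, 30, 45 min into ice-cold acetonitrile with atropine internal standard; parent quantified by LC-MS (ESI+, [M+H]+); no-NADPH controls; half-time derived.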

Sequence of D(2) dopamine receptor (P61169 whole entry): as the sequence (P61169 whole entry, looked up) above

SMILES: COc1ccc(CN2C3CCC2CC(NC(=O)c2ccc4ccccc4c2)C3)cc1 (stereo unspecified)
- Ki (D(2) dopamine receptor): 0.6 nM
- Ki [1]: 2600 nM
- Ki [2]: 920 nM

SMILES: COc1cc(C(=O)NC2CC3CCC(C2)N3Cc2ccccc2)nc2ccccc12 (stereo unspecified)
- Ki (D(2) dopamine receptor): > 10000 nM
- Ki [1]: 30.5 nM
- Ki [2]: 495 nM

SMILES: O=C(NC1CC2CCC(C1)N2Cc1cccnc1)c1ccc2ccccc2c1 (stereo unspecified)
- Ki (D(2) dopamine receptor): 2400 nM
- Ki [1]: 485 nM
- Ki [2]: 484 nM

SMILES: Cc1ccc(CN2C3CCC2CC(NC(=O)c2ccc4ccccc4c2)C3)cc1 (stereo unspecified)
- Ki (D(2) dopamine receptor): 0.4 nM
- Ki [1]: 728 nM
- Ki [2]: 854 nM

SMILES: O=C(NC1CC2CCC(C1)N2Cc1ccc(Br)cc1)c1ccc2ccccc2c1 (stereo unspecified)
- Ki (D(2) dopamine receptor): 4.5 nM
- Ki [1]: 230 nM
- Ki [2]: 326 nM

SMILES: O=C(NC1CC2CCC(C1)N2Cc1ccccc1Br)c1ccc2ccccc2c1 (stereo unspecified)
- Ki (D(2) dopamine receptor): 22.8 nM
- Ki [1]: 196 nM
- Ki [2]: 136 nM

SMILES: COc1ccccc1CN1C2CCC1CC(NC(=O)c1ccc3ccccc3c1)C2 (stereo unspecified)
- Ki (D(2) dopamine receptor): 76.9 nM
- Ki [1]: 82.5 nM
- Ki [2]: 920 nM
- Ratio pKi [3]: 0.85
- deltaT [4]: 0.23 °C
- deltaT [5]: -0.34 °C
- deltaT [6]: 0.44 °C
- deltaT [7]: 0.01 °C
- deltaT [8]: 0.63 °C
- deltaT [9]: 0.16 °C
- deltaT [10]: 0.26 °C
- deltaT [11]: -0.26 °C
- deltaT (Mus musculus [12]): -1.37 °C
- deltaT (Mus musculus [13]): -1.47 °C
- deltaT (Mus musculus [14]): -1.77 °C
- deltaT (Mus musculus [15]): -1.37 °C
- deltaT (Mus musculus [16]): -1.45 °C
- deltaT (Mus musculus [17]): -0.92 °C
- deltaT (Mus musculus [18]): -1.08 °C
- deltaT (Mus musculus [19]): -0.65 °C
- Activity [20]: 2.5
- Activity [21]: 2
- Activity (Mus musculus [22]): 16.25
- Activity (Mus musculus [23]): 12.25
- Activity (Mus musculus [24]): 8.25
- half-life at 2.5 µM [25]: 41.3 min

SMILES: O=C(NC1CC2CCC(C1)N2Cc1ccccc1F)c1ccc2ccccc2c1 (stereo unspecified)
- Ki (D(2) dopamine receptor): 715 nM
- Ki [1]: 365 nM
- Ki [2]: 106 nM

SMILES: Cc1ccccc1CN1C2CCC1CC(NC(=O)c1ccc3ccccc3c1)C2 (stereo unspecified)
- Ki (D(2) dopamine receptor): 118 nM
- Ki [1]: 193 nM
- Ki [2]: 1290 nM

SMILES: O=C(NC1CC2CCC(C1)N2Cc1ccc(Cl)cc1)c1ccc2ccccc2c1 (stereo unspecified)
- Ki (D(2) dopamine receptor): 0.4 nM
- Ki [1]: 2500 nM
- Ki [2]: 397 nM

SMILES: O=C(NC1CC2CCC(C1)N2Cc1ccccn1)c1ccc2ccccc2c1 (stereo unspecified)
- Ki (D(2) dopamine receptor): 2200 nM
- Ki [1]: 315 nM
- Ki [2]: 589 nM

SMILES: O=C(NC1CC2CCC(C1)N2Cc1ccc(C(F)(F)F)cc1)c1ccc2ccccc2c1 (stereo unspecified)
- Ki (D(2) dopamine receptor): 629 nM
- Ki [1]: 2000 nM
- Ki [2]: > 10000 nM

SMILES: O=C(NC1CC2CCC(C1)N2Cc1cccc(C(F)(F)F)c1)c1ccc2ccccc2c1 (stereo unspecified)
- Ki (D(2) dopamine receptor): 217 nM
- Ki [1]: 130 nM
- Ki [2]: 209 nM

SMILES: O=C(NC1CC2CCC(C1)N2Cc1ccncc1)c1ccc2ccccc2c1 (stereo unspecified)
- Ki (D(2) dopamine receptor): 2700 nM
- Ki [1]: 2300 nM
- Ki [2]: 1120 nM

SMILES: O=C(NC1CC2CCC(C1)N2Cc1ccccc1)c1ccc2ccccc2n1 (stereo unspecified)
- Ki (D(2) dopamine receptor): 589 nM
- Ki [1]: 62.7 nM
- Ki [2]: 502 nM

SMILES: O=C(NC1CC2CCC(C1)N2Cc1ccccc1C(F)(F)F)c1ccc2ccccc2c1 (stereo unspecified)
- Ki (D(2) dopamine receptor): 537 nM
- Ki [1]: 476 nM
- Ki [2]: 102 nM
